Laboratory results as given in ChEMBL document CHEMBL3596097, “Stereoselective synthesis and pharmacological evaluation of [4.3.3]propellan-8-amines as analogs of adamantanamines” (Bioorg Med Chem, 2015).
Active and inactive are the calls of the source. The rule behind the calls is not given here.

Tests used:
[1] = Displacement of [3H]-(+)-MK-801 from phencyclidine binding site of NMDA receptor in pig membranes after 150 mins by scintillation counting analysis; assay type: cell membranes, Sus scrofa
How it was run: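 Thawed membrane preparation (about 100 µg protein) incubated with test compound at various concentrations and 2 nM [3H]-(+)-MK-801 (22.0 Ci/mmol) in TRIS/EDTA (5 mM/1 mM, pH 7.5), 150 min, rt. Stopped by rapid filtration over presoaked filtermats, five water washes, melted solid scintillator, then counting. Nonspecific binding was taken with unlabeled (+)-MK-801. Radioligand Kd 2.26 nM.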

[2] = system: Influenza A virus; experiment: Antiviral activity against Influenza virus A/FPV/Bratislava/79(H7N7) infected in human A549 cells assessed as viral replication at 5 uM after 24 hrs by plaque assay relative to control; assay type: functional
[3] = target: Glutamate NMDA receptor; GRIN1/GRIN2A (Homo sapiens, UniProt Q05586+Q12879); experiment: Displacement of [3H]-(+)-MK-801 from phencyclidine binding site of NMDA receptor in human frontal cortex after 22 hrs by scintillation counting analysis; assay type: tissue-based
[4] = organism: Rattus norvegicus; experiment: Displacement of [3H]-DTG from sigma-2 receptor in rat liver membranes up to 10 uM after 120 mins by scintillation counting analysis; assay type: cell membranes; conditions: Membrane
[5] = target: Sigma non-opioid intracellular receptor 1 (Cavia porcellus) (UniProt Q60492); experiment: Displacement of [3H]-(+)-pentazocine from sigma-1 receptor in guinea pig brain cortex membranes up to 10 uM after 120 mins by scintillation counting analysis; assay type: cell membranes; conditions: Cerebral cortex
Sequence of Sigma non-opioid intracellular receptor 1 (Cavia porcellus) (Q60492 whole entry): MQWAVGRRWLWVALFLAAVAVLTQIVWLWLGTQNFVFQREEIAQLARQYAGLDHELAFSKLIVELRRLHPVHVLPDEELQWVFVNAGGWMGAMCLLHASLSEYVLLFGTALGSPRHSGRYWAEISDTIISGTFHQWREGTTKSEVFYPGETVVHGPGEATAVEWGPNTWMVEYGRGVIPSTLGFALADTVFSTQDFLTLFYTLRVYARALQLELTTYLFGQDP

Sequence of Glutamate NMDA receptor; GRIN1/GRIN2A (Q12879 whole entry, other chains not shown): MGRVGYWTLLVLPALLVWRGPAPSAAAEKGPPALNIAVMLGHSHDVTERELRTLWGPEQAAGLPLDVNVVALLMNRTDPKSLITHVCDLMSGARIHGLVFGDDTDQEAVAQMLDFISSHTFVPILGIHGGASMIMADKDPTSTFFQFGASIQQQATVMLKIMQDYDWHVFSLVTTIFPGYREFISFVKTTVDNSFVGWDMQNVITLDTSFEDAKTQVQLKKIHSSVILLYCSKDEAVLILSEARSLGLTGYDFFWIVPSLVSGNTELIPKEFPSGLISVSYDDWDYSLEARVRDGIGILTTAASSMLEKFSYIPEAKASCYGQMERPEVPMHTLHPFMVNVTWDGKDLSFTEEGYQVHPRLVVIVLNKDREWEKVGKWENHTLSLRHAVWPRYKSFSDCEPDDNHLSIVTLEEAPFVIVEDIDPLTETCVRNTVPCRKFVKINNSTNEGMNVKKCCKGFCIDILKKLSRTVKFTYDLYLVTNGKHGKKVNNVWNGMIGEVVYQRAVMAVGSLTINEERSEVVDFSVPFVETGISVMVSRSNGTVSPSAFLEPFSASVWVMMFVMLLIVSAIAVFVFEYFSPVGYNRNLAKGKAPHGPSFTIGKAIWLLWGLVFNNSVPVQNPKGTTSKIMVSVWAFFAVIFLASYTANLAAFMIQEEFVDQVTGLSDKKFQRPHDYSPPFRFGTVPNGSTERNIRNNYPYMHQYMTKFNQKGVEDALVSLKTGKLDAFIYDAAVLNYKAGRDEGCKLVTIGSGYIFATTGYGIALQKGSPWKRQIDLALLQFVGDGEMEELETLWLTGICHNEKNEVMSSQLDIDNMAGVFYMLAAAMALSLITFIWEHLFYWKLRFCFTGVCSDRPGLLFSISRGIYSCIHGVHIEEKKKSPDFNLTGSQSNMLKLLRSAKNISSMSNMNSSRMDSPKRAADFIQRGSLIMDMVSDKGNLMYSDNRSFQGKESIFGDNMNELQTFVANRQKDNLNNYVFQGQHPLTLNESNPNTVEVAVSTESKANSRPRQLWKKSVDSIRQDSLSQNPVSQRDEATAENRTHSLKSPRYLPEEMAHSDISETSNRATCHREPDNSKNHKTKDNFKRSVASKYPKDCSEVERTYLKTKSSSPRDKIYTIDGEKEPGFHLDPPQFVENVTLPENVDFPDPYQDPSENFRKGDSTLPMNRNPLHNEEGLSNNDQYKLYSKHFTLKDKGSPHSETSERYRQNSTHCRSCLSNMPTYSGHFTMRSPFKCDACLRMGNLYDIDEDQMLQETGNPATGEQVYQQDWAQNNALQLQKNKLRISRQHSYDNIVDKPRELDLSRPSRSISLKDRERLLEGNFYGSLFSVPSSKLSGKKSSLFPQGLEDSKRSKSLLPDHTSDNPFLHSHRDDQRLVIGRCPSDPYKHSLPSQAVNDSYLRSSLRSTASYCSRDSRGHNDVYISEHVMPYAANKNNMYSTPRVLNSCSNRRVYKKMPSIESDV

| Compound | Ki [1] [µM] | Activity [2] [%] | Ki [3] [µM] | inhibition [4] | inhibition [5] |
| --- | --- | --- | --- | --- | --- |
| NC12CC3CC(CC(C3)C1)C2 [AMANTADINE] | 11 | 3.9 | 10 |  |  |
| C[C@]12N[C@H](Cc3ccccc31)c1ccccc12 [DIZOCILPINE] | 0.003 |  |  |  |  |
| NC1CC23CCCCC2(CCC3)C1 (mixture of isomers) | 10.5 | 65 |  |  |  |
| CC12CC3CC(C)(C1)CC(N)(C3)C2 [MEMANTINE] | 9.74 |  |  |  |  |
| N[C@@H]1C[C@@]23CCCC[C@@]2(CCC3)C1 | 16 | 97 |  | inactive | inactive |
| N[C@H]1C[C@@]23CCCC[C@@]2(CCC3)C1 | 11 | 116 |  | inactive | inactive |
